# SIAE primary: human SIAE inhibition, primary screen | inhibition, % at 9.66 µM | Q9HAT2 | SIAE FP-Rh probe binding, fluorescence polarization | 0.69% of 370,000 active;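 active = inhibition above a cutoff: mean of compounds within the control limits plus 3 SD of those, cut at about 17% in these data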
# DAGLB inhibitor: blocks human DAGLB lipase activity | Q8NCG7 | HEK293T DAGLB membrane lysate, EnzChek fluorogenic substrate | inhibition, % at 5.17 µM | 0.059% of 340,000 active | AID 504411; in the data active = inhibition above about 34%
# HTRA1 inh: inhibitors of human serine peptidase HTRA1 | recombinant HTRA1, FP-rhodamine activity-based probe, fluorescence polarization | inhibition, % at 5.96 µM | 0.5% of 340,000 active; in the data active = inhibition above about 36%
# Target sequence (Q92743 whole entry, looked up): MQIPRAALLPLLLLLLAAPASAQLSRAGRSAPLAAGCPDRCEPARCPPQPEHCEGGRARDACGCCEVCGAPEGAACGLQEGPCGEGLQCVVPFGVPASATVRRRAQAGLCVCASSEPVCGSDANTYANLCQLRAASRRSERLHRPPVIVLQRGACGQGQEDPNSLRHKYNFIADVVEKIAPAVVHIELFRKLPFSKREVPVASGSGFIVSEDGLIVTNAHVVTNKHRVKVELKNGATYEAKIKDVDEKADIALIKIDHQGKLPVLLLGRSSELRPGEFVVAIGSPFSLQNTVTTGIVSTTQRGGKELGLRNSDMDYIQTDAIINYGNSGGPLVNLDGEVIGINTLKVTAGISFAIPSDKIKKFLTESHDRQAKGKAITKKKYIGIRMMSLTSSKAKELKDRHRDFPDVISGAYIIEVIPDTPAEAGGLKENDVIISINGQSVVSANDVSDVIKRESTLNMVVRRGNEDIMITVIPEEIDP
# ABHD4 inh: ABHD4 (mouse) inhibition, primary FP screen. 0.54% of 370,000 active. purified mABHD4, FP-Rh probe fluorescence polarization. AID 720543. Q8VD66. inhibition, % at 8.92 µM;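 active = inhibition exceeding the mean over every tested compound plus 3 SD, cut at about 30% in these data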
#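 Test system: mABHD4 protein | Buffer or medium: HEPES pH 7.0 buffer, 150 mM NaCl, 0.01% Pluronic F-127 | Probe or stimulus: FP-Rh fluorescent activity-based probe, added after compound pre-incubation | Timing: Pre-incubation 45 min, probe exposure 60 min, at 25 °C | Technique: Fluorescence polarization, excitation 525 nm, emission 598 nm, BODIPY TMR filters | Repeats: Single well per compound (singlicate)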
# TCR-CD3 inh: human TCR-CD3 binding inhibition; TAMRA-labeled TCR probe fluorescence, biochemical; inhibition, % at 9.4 µM; AID 651800; 0.37% of 360,000 active; in the data active = inhibition above about 19%;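 also: recombinant mutant TCR 2C K166C tagged with TAMRA read by polarization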
# HTRA1 inh conf: HTRA1 (human) inhibition, confirmation; inhibition, % at 5.96 µM; 66% of 1,600 active; shares compounds with HTRA1 inh; recombinant HTRA1, FP-rhodamine activity-based probe, fluorescence polarization; AID 540248;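 active = mean inhibition over three repeats above a set limit taken from the earlier primary screen, cut at about 37% in these data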;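 also: inhibitors block probe binding so polarization drops and inhibition rises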
# A number is an active result; i = inactive; nt = no result shown. Sampled rows, rich in hits. Any-hit rate of the full collection: about 1.5%.
SMILES,SIAE primary,DAGLB inhibitor,HTRA1 inh,ABHD4 inh,TCR-CD3 inh,HTRA1 inh conf
CCOc1c(OC(C)=O)ccc(/C=C/c2ccc3cccc(OC(C)=O)c3n2)c1[N+](=O)[O-],nt,i,36.7,nt,nt,i
CN1c2ccccc2N(C)C1(C)c1cccc2ccccc12,i,i,47.2,i,i,i
CCCC1Nc2ccc(C(=O)O)cc2C2C=CCC12 (configuration not stated),nt,i,38.9,nt,nt,38.5
Cc1ccccc1C(C)NS(=O)(=O)c1ccc2c(c1)OCCO2 (configuration not stated),i,i,40,i,i,i
Cc1ccc(/C=C2/SC(=O)NC2=S)o1,nt,i,40.2,nt,nt,i
c1ccc2c(c1)OCc1nccn1-2,i,nt,nt,i,i,nt
c1ccc(-c2nc3cc4ccccc4cc3[nH]2)nc1,i,i,55,i,i,60
O=C(Nc1ccccc1C(=O)NCC1CC1)c1cccs1,i,nt,nt,i,i,nt
CN(CCOC(=O)CSc1ccccc1)C1CN(Cc2cn(Cc3ccccc3F)nn2)S(=O)(=O)C1 (configuration not stated),i,nt,nt,i,nt,nt
O=C1CC(/C=C/c2ccco2)=Nc2ccccc2N1,nt,i,43,nt,nt,i
COCCN1C(=O)CSCC1(C)C(=O)NC(C)C (configuration not stated),i,nt,nt,i,i,nt
O=[N+]([O-])c1ccc2c(c1)CO[C@]21O[C@H](CCO)C[C@H](O)[C@H]1O,i,nt,nt,i,i,nt
CCn1c(SCC(=O)c2ccc(O)c(O)c2)nnc1-c1ccc(C)cc1,i,i,49,32,i,77
O=C(Oc1c(CN2CCOCC2)cc(Cl)c2cccnc12)c1ccccc1Br,i,i,39,i,i,i
c1coc(-c2cnc3ccccc3n2)c1,i,i,i,i,i,nt
CCCCC(=O)NC(c1ccco1)c1cc(Cl)c2cccnc2c1O (configuration not stated),i,i,59.0,i,i,64.9
CC(=O)N1CCN(c2ccc(N3CCN(Cc4ccccc4)[C@H](C)C3)c(C)c2)[C@@H](C)C1,i,nt,nt,i,i,nt
Oc1ccccc1NCC(O)Cn1ccc2ccccc21 (configuration not stated),i,i,54,i,i,i
COC(=O)C1=C(C)N(C)C(=NCc2ccccc2C(F)(F)F)NC1CCc1ccccc1 (configuration not stated),i,nt,nt,i,i,nt
N#CCC(=O)Nc1ccc(C(=O)OC(C(=O)Nc2ccc([N+](=O)[O-])cc2Br)c2ccccc2)cc1 (configuration not stated),i,i,i,i,i,nt
CS(=O)(=O)c1cccc(OCCCN2CCC(C(O)(c3ccccc3)c3ccccc3)CC2)c1,i,nt,nt,i,i,nt
CCNC(=O)N1CCN(c2ccc(N3CCN(Cc4ccccc4)[C@H](C)C3)c(C)c2)[C@H](C)C1,i,nt,nt,i,i,nt
CCC(=O)NC(c1ccccc1OC)c1ccc2cccnc2c1O (configuration not stated),nt,i,41,nt,nt,43
CCCCC(=O)NC(c1ccccc1)c1ccc2cccnc2c1O (configuration not stated),i,i,39,i,i,57
COc1cc(NCCCCCCN)c2ncccc2c1OC,i,i,37.9,40.5,i,39.4
SMILES,SIAE primary,DAGLB inhibitor,HTRA1 inh,ABHD4 inh,TCR-CD3 inh,HTRA1 inh conf
Cc1ccc2[nH]c3nc(N/N=C/c4cccc(O)c4)nnc3c2c1,i,i,i,i,i,nt
COc1ccc(CCCCCCOCc2ccccc2)cc1,i,i,i,i,i,nt
CCOC(=O)[C@]12CCCC=C1N(CCCOC)C(=O)[C@@H]2CC(=O)NCC1CCCCC1,i,nt,nt,i,nt,nt
CN(C)S(=O)(=O)c1cccc2c1C(=O)c1ccccc1C2=O,i,i,i,i,i,nt
CCCCC(=O)NC(c1ccccc1Cl)c1ccc2cccnc2c1O (configuration not stated),i,i,57,i,i,52
CC(CCC(=O)NN)C1CCC2C3CCC4CC(O)CCC4(C)C3CCC12C (configuration not stated),i,i,i,i,i,nt
O=C(COCc1ccccc1)N1CCC(Oc2cccnc2)CC1,i,nt,nt,i,nt,nt
CC(=O)NC(c1cccc([N+](=O)[O-])c1)c1ccc2cccnc2c1O (configuration not stated),i,i,37,i,i,63
O=C(O)c1cccc(Cn2c(Cl)c(/C=N/NC(=O)c3cc4ccccc4cc3O)sc2=O)c1,i,i,49.7,i,i,55.2
Cc1[nH][nH]c(=O)c1C(c1ccc(-c2ccc(F)cc2)o1)c1c(C)[nH][nH]c1=O,i,i,i,i,i,nt
Cc1cccc(N=Nc2ccc(O)c3ncccc23)c1,i,i,59,i,i,64
O=c1cc(-c2ccc(O)cc2)oc2c(-c3c(O)cc(O)c4c(=O)cc(-c5ccc(O)cc5)oc34)c(O)cc(O)c12,i,i,53,i,i,50
Cc1cccc(N2CCN(c3ccc(NC(=O)/C=C(/C(=O)O)c4ccccc4)cc3)CC2)c1,i,i,49.4,i,i,41.1
CCOC(=O)N1CCN(S(=O)(=O)c2ccc(C(=O)NNc3nc4c(C)cccc4s3)cc2)CC1,i,i,48,i,i,168
O=C(N[C@H](C(=O)N1CCC[C@H]1C(=O)NCc1ccccc1)c1ccccc1)c1ccc(Cl)c(Cl)c1,i,nt,nt,i,i,nt
O=C(NCCc1ccccc1)c1ccc2nc(-c3ccco3)c(-c3ccco3)nc2c1,nt,i,47,nt,nt,i
CC1(C)C=Cc2c(c3c(c4c(=O)c(-c5ccc(O)cc5)coc24)OC(C)(C)CC3)O1,i,i,36,i,i,i
CC(C)c1ccc(NC(=O)Nc2cc3sccc3n2C)cc1,i,i,46.8,i,i,i
Cc1cc(N/N=C/c2ccc(F)cc2)nc(NCc2ccccc2)n1,i,nt,nt,i,i,nt
CN1CCCCC(NC(=O)c2ccc(Cl)cc2Cl)C1=O (configuration not stated),i,nt,nt,i,i,nt
O=C(C1CC(=O)N(C2CCCC2)C1)N1CCN(c2ccccc2F)CC1 (configuration not stated),i,i,i,i,i,nt
CC1=C(SCc2ccccc2)C(=O)c2ccccc2C1=O,i,i,42,70,i,36
COCCCNc1nc2c(c(=O)[nH]c(=O)n2C)n1CC(O)COc1ccccc1 (configuration not stated),i,i,i,i,i,nt
Cc1oc2cc(O)cc(C)c2c(=O)c1-c1cnn(-c2ccccc2)c1,i,i,i,i,i,nt
CCOC(=O)c1c2c(n(-c3ccc(OC)cc3)c1C)C(=O)C(=O)c1ccccc1-2,nt,i,46.8,nt,nt,44.5
N/C(=N/OC(=O)c1ccccc1Cl)c1ncc([N+](=O)[O-])s1,i,i,56.6,i,i,i
O=C1C2CCCCN2C(=O)N1CCCN1CCN(c2ccc(F)cc2)CC1 (configuration not stated),nt,i,i,nt,nt,nt
C[C@]12CCC[C@H](O1)c1c(cc3c(c1O)C(=O)c1c(O)cc(O)cc1C3=O)O2,i,i,37,i,i,62
O=C1CCCC2=C1C1(CCCC1)N=C(Nc1nc3cc(Br)ccc3o1)N2,i,nt,nt,i,nt,nt
O=C(CN1CCN(S(=O)(=O)c2ccc(Cl)cc2)CC1)c1ccc(O)c(O)c1,nt,i,43,nt,nt,44
